One data set concerns the target Histone deacetylase. As to the kind of experiment: Inhibition of HDAC in human HeLa cell nuclear extract using Boc-Lys(Ac)-AMC as substrate after 30 mins by fluorimetric analysis. Format: protein assay.
Another data set deals with KB. The data set can be described thus: Cytotoxicity against human KB cells by MTT assay. Format: functional, cell-based. (In general: Formazan colour is commonly taken as a measure of viable cells.)
The next data set has as its system PC-3. As to the kind of experiment: Cytotoxicity against human PC3 cells by MTT assay. The class given is functional, cell-based.
The subject of data set [1] is HCT-116. The data set can be described thus: Cytotoxicity against human HCT116 cells by MTT assay. Format: functional, cell-based.
The nature of data set [2]: Cytotoxicity against human H460 cells by MTT assay. Format: functional, cell-based. Particulars: NCI-H460. The method in brief:
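Antiproliferative IC50 in H460 cells; mean ± SD of at least three independent experiments.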

The nature of data set [3]: Oral bioavailability in ICR mouse at 10 mg/kg by LC-MS/MS analysis. The class given is ADME, organism-based. Particulars: in vivo.
Data set [4] concerns HCT-116. The data set can be described thus: Induction of apoptosis in human HCT116 cells assessed as increase in p53 protein level at 0.1 to 3 uM after 24 hrs by immunoblotting analysis. Format: functional, cell-based. (In general: Immunoblotting shows a protein as a band on a membrane.)
For data set [5], the system named is HCT-116. The data set can be described thus: Induction of apoptosis in human HCT116 cells assessed as accumulation at sub-G1 phase after 24 hrs by propidium iodide staining-based flow cytometric analysis. The class given is functional, cell-based. The method in brief:
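HCT116 cells treated with indicated concentrations for 24 h; DNA content analyzed by flow cytometry for cell cycle distribution and sub-G1 fraction; means of at least three independent experiments.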
Background: Flow cytometry measures light scatter and fluorescence of single cells or particles in a stream.

Data set [6] has as its system HCT-116. As to the kind of experiment: Induction of apoptosis in human HCT116 cells assessed as accumulation at sub-G1 phase at 1 uM by propidium iodide staining-based flow cytometric analysis. The class given is functional, cell-based. Particulars: TDE = time-dependent effect. An outline of the steps: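 HCT116 cells exposed to 1 μM compound for varying time intervals; sub-G1 population quantified by flow cytometry.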

Another data set has as its system A549. As to the kind of experiment: Cytotoxicity against human A549 cells by MTT assay. Format: functional, cell-based.
The target in the next data set is Histone deacetylase 1 (Homo sapiens, UniProt Q13547). The data set can be described thus: Inhibition of HDAC1 (unknown origin) using RHKK(Ac) (379 to 382) p53 peptide as substrate by fluorescence assay.
Data set [7] has as its target T1, Protein deacetylase HDAC6 (Homo sapiens, UniProt Q9UBN7).
T1 sequence (Q9UBN7 whole entry): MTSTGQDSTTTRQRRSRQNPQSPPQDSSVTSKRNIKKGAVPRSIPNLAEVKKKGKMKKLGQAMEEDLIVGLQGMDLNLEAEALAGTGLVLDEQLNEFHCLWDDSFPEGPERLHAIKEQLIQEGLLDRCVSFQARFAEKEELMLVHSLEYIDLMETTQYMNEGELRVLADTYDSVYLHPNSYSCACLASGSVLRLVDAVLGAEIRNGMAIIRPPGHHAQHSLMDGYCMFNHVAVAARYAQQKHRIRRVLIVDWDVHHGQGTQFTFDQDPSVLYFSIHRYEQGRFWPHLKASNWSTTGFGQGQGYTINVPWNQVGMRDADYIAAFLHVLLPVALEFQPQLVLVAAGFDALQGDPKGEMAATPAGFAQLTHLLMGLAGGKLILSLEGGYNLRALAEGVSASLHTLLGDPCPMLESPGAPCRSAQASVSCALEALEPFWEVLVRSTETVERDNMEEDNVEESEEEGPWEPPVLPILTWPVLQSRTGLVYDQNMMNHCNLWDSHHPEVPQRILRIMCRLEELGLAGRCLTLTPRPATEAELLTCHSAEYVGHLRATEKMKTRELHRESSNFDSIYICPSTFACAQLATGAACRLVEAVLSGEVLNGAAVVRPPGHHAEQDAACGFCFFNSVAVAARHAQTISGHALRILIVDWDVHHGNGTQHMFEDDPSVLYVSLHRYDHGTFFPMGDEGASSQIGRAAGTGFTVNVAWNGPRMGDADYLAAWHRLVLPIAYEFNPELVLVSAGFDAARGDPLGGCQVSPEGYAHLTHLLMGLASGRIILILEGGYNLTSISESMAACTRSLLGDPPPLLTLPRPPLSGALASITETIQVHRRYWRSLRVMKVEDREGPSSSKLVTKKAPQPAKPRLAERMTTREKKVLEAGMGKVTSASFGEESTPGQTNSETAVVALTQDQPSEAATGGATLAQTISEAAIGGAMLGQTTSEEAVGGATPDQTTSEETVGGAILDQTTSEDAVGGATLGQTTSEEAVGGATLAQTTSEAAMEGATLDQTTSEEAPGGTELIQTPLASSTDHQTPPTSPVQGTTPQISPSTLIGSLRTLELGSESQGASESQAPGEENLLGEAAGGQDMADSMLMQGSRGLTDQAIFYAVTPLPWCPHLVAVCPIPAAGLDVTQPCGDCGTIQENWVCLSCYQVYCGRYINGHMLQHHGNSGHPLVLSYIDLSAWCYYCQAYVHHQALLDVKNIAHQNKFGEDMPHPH
As to the kind of experiment: Inhibition of HDAC6 (unknown origin) using RHKK(Ac) (379 to 382) p53 peptide as substrate by fluorescence assay.

The structures appear in SMILES notation. The source made the active and inactive calls. The rule behind the calls is not given here.

Chain of Histone deacetylase 1 (Q13547 whole entry): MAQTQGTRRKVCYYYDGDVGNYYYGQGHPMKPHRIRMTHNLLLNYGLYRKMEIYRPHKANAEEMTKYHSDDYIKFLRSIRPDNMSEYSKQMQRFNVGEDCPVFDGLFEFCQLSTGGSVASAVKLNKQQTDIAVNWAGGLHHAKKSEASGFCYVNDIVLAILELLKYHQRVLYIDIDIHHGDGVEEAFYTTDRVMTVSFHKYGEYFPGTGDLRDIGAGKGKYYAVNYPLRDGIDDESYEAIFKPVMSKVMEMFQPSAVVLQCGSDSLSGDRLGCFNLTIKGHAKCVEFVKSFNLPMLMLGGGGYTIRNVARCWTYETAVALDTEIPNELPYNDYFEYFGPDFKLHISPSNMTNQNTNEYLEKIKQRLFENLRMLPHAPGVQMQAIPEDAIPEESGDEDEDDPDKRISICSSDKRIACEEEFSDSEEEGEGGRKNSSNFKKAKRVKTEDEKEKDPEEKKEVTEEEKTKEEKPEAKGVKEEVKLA

Regarding `O=C(/C=C/c1cccc(S(=O)(=O)N2CCc3cccnc32)c1)NO`, the IC50 (as a rule, the concentration that inhibits the measured activity by half) on Histone deacetylase is 0.6 µM; with KB it was 1.29 µM; with PC-3, 4.11 µM; with HCT-116 [1] it was 2.04 µM; in data set [2] it was 1.82 µM.
The matching figures for `O=C(/C=C/c1cccc(S(=O)(=O)n2ncc3ccccc32)c1)NO`: 0.23 µM, 1.26 µM, 3.21 µM, 1.12 µM and 1.21 µM.
In the same order, the values of `O=C(/C=C/c1ccc(S(=O)(=O)N2CCc3cccnc32)cc1)NO` are 0.85 µM, 1.52 µM, 3.64 µM, 1.73 µM and 1.98 µM.
In the case of `O=C(CCCCCCC(=O)Nc1ccccc1)NO` [VORINOSTAT], the bioavailability (commonly dose-corrected exposure relative to a reference, in per cent) in data set [3] worked out at 8.33%. Besides, the outcome in the data set with HCT-116 [4] was inactive. Besides, the Activity result is “Dose-dependent effect” in the data set with HCT-116 [5] and “tde” with HCT-116 [6]. Moreover, the IC50 in [2] turned out to be 0.82 µM; with A549, 1.54 µM.
As to `O=C(/C=C/c1cccc(S(=O)(=O)n2ccc3ccncc32)c1)NO`, the IC50 against Histone deacetylase stood at 0.48 µM; in the data set on KB it was 0.61 µM; with PC-3, 1.11 µM; against Histone deacetylase 1, 4.85 µM; in data set [7], 0.28 µM; in the data set on HCT-116 [1] it was 1.21 µM. Also, inhibition in data set [2] was half-maximal at 0.56 µM (IC50).
Take `O=C(/C=C/c1cccc(S(=O)(=O)n2ccc3ccccc32)c1)NO`: the IC50 worked out at 0.51 µM on Histone deacetylase; 2.92 µM in the data set with KB; 4.01 µM with PC-3; 2.47 µM in the data set with HCT-116 [1]; 3.01 µM in data set [2].
Take `O=C(/C=C/c1ccc(S(=O)(=O)n2ncc3ccccc32)cc1)NO`: the IC50 against Histone deacetylase was 0.5 µM; with KB, 1.83 µM; with PC-3, 3.36 µM; with HCT-116 [1], 3.34 µM; in data set [2], 2.79 µM.
In the same order, the values of `O=C(/C=C/c1ccc(S(=O)(=O)n2ccc3ccncc32)cc1)NO` are 0.56 µM, 1.24 µM, 1.97 µM, 1.92 µM and 1.67 µM.
In the same order, the values of `O=C(/C=C/c1ccc(S(=O)(=O)n2ccc3cccnc32)cc1)NO` are 0.24 µM, 0.87 µM, 1.24 µM, 1.01 µM and 0.91 µM.
